Laboratory results: the array DNA melting data of Ke et al. (doi:10.1101/2024.01.08.574731)

Columns and labels:
[1] = folding enthalpy; higher = less favourable; fluorescence melt of hairpins on a sequencing array, two-state fit; details: sodium 0.088 M
Summary of the method: (§1)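 Melting temperature and folding enthalpy were obtained by bootstrapped two-state fitting. Fits used Cy3 fluorescence of library hairpins with annealed Cy3 and quencher oligos on a sequenced MiSeq flow cell, imaged in 50 mM Na-HEPES pH 8.0, 25 mM NaCl in 2.5 °C steps up to 60 °C and normalised to pre-quench Cy3 and control constructs. Four replicates were combined by inverse-variance weighting, and fitted temperatures were raised by 9.35 °C to match UV melts.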

[2] = melting temperature; fluorescence melt of hairpins on a sequencing array, two-state fit, raised by 9.35 °C to match UV melts; details: sodium 0.088 M
Summary of the method: as §1

Row | Sequence | folding enthalpy [1] [kcal/mol] | Tm [2] [°C]
1 | GTTTGACGAAAGTCGAAC (((.(((....))).))) | -35 | 57.8
2 | TCGGGGAAACCCGA (((((....))))) | -22.8 | 53.3
3 | GCTTTGCGAAAGCAAGC (((.(((....)))))) | -15.2 | 53.2
4 | GATCCAGACGTGGATC ((((((....)))))) | -45.1 | 53.2
5 | GTGTGCGAAAGCAACCAC ((((((....)))..))) | -14.3 | 38.8
6 | TCAGGGAAACCTGA (((((....))))) | -22.8 | 41.8
7 | GCAACGGGAAACTGTTGC (((((.(....).))))) | -40.8 | 55.6
8 | GTCCGATCGAAAGATGAC (((..(((....)))))) | -10.7 | 28.3
9 | GCCTAACGAAAGTTTGGC (((.(((....))).))) | -50.4 | 54.2
10 | GCTTTGGCGAAAGCCAGC (((..(((....)))))) | -10.1 | 38.2
11 | CGCCCGGAAACGGCAGCG ((((((....)))..))) | -30.7 | 48.7
12 | GCCCTCGAAAGAGGGGGC ((((((....)))..))) | -15.1 | 68.4
13 | GATATTGAAAAATATC ((((((....)))))) | -22.6 | 37
14 | GCCCCGCGAAAGCAGAGC ((.(.((....)).).)) | -11.5 | 32.8
15 | GCACAGCGAAAGCCCTGC (((..((....))..))) | -8.82 | 32.1
16 | GCATCACGAAAGTGCTGC (((.(((....))).))) | -44 | 52.4
17 | CGCGGAATGGTCCGCG ((((((....)))))) | -30.2 | 69
18 | GTCGTAGGAAACTGCGAC ((((.((....)).)))) | -55.2 | 53.5
19 | GATCTCACTGAGATC ((((((...)))))) | -34 | 52.1

Row | Sequence | folding enthalpy [1] [kcal/mol] | Tm [2] [°C]
20 | GATCGAACATCGATC ((((((...)))))) | -37.3 | 49
21 | GCTAAGCGAAAGCGGAGC (((..((....))..))) | -20.3 | 57.2
22 | GGGAGGCGAAAGCCCCC (((.(((....)))))) | -19.2 | 66.3
23 | GGTGACGAAAGTCGACC ((((((....))).))) | -23.1 | 53.4
24 | CGCTCGGAAACGATTGCG ((((((....)))..))) | -25.4 | 39.8
25 | GATCCCTCCCGGGATC ((((((....)))))) | -40.5 | 61.4
26 | CGTGTCGGAAACGATACG (((.(((....))).))) | -39.1 | 53.2
27 | GCTTTGGGAAACCAAGGC ((.((((....)))).)) | -29.7 | 47.8
28 | GTCTCGGGAAACCGAGGC (.(((((....))))).) | -29 | 57.6
29 | GATCGAGCGCTCGATC ((((((....)))))) | -44 | 62.2
30 | GATCTCAGCGGAGATC ((((((....)))))) | -38.3 | 53.7
31 | GCGACGCGAAAGCGCAGC ((..(((....)))..)) | -15.5 | 58.9
32 | GGTGACGAAAGTCTAACC ((((((....)))..))) | -18.2 | 42.2
33 | GTATAGCGAAAGCTTAC (((.(((....)))))) | -12.8 | 39.2
34 | GGCAGTGGAAACGCTGCC (((((.(....).))))) | -42.3 | 62.7
35 | GTGGTCGAAAGACATCAC ((((((....)))..))) | -14.3 | 34.2
36 | GATTGCCGAAAGGCTATC (((.(((....))).))) | -19.1 | 51.4
37 | GGTTAACGAAAGTTACC (((.(((....)))))) | -21.9 | 43.9
38 | GCGAGCGGTCGC ((((....)))) | -22.4 | 52
